Among the data in paper PMC5543573 (Current Pharmaceutical Design, 2017) are MIC90 and IC50 values, retold here.

Series [1] has as its system Candida albicans (ATCC 24433). Nature of the series: Broth microdilution MIC90. Format: cell-based. Conditions: ATCC24433, read-out: MIC90 Ca. (Broth dilution looks for growth in wells or tubes with falling amounts of substance.)
Series [2] is described as follows: MTT cytotoxicity assay. The class given is cell-based. Conditions: human. In outline: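 Human CCD 841 CoN colon epithelial cells were grown in RPMI-1640 with 10% FBS, 1% penicillin/streptomycin, 1% L-glutamine and amphotericin B at 37 °C under 5% CO2. They were seeded at 5x10^3 cells/well, then treated 24 h later with test compound at 1.95–1000 µg/ml for 24 h. MTT solution (5 mg/mL) was added for 3 h at 37 °C, formazan dissolved in DMSO, and absorbance read at 540 nm. IC50 was obtained by regression of proliferation against concentration.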
Background: Formazan colour is commonly taken as a measure of viable cells.

Converted amounts (≈) assume the structure as drawn.

The term MIC90 denotes the lowest concentration that inhibits either 90% of growth or 90% of the strains tested, depending on the study. For the compound `CC(=O)N1CCN(c2ccc(OCC3COC(Cn4ccnc4)(c4ccc(Cl)cc4Cl)O3)cc2)CC1` (centres unmarked) [Ketoconazole], in series [1], the MIC90 worked out at 7.8 µg/mL (≈ 14.7 µM).

The term IC50 denotes the concentration at which inhibition is half-maximal. Low readings indicate greater potency in that assay, high ones weaker potency in that assay. For `O=C(N/N=C/c1ccc([N+](=O)[O-])o1)c1ccc(O)cc1` [Nifuroxazide], in series [2], the half-inhibitory concentration (IC50) at 24 h was 122 µg/mL (≈ 443 µM).
